Measured values gathered from unrelated publications.
Protocols differ between the studies behind these lines.
Target: Serine/threonine-protein kinase ULK2 (ULK2, Homo sapiens, UniProt Q8IYT8)
Residues used in one study (Q8IYT8 1-1036): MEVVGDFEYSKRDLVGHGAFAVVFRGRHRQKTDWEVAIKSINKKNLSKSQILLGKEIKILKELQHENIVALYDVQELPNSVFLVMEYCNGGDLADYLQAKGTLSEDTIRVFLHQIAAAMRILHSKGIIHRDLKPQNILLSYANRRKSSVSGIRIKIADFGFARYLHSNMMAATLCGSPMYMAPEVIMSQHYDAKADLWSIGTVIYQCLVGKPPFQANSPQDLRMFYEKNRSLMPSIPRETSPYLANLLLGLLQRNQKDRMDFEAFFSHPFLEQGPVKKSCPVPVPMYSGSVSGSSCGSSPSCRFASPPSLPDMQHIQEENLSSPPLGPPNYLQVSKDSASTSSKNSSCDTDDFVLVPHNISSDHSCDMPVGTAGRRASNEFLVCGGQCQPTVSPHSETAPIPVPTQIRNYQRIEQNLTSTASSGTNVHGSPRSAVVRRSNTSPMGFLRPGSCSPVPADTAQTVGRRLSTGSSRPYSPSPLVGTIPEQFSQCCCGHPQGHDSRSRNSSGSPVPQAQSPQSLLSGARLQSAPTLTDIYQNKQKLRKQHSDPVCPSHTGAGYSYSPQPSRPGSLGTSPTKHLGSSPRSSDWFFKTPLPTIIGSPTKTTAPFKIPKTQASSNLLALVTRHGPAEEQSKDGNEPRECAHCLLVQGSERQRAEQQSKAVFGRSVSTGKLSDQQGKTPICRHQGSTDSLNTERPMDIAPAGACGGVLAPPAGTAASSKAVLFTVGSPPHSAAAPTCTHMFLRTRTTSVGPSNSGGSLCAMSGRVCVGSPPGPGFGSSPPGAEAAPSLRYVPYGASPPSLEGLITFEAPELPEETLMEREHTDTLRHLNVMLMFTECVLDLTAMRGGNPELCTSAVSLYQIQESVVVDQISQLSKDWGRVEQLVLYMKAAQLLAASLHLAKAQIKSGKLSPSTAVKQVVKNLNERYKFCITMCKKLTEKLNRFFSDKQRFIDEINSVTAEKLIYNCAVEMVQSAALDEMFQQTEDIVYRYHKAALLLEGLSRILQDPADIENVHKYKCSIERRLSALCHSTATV

| SMILES | observed | mode | technique | tested at | endpoint | result |
| --- | --- | --- | --- | --- | --- | --- |
| C#Cc1cc(-c2cc(Nc3nc(N[C@@H](C)c4ccc(F)cn4)ncc3Cl)n[nH]2)ccc1C=O | enzyme activity | inhibitor |  | 0.2 µM | inhibition | 5.21% |
| COc1ccc2oc(-c3ccc4nc(N)oc4c3)c/c(=N\c3ccccc3NC(=O)CCN)c2c1 | binding |  |  | 1 µM | remaining binding | 106% |
| N#Cc1ccc(NC(=O)Nc2ccccc2)cc1 | cell-free assay |  | competition with immobilised ligand | 25 µM | remaining binding | 86% |
| CN1CCN(C(=O)c2ccc(NC(=O)Nc3ccc(N(C)c4ccnc(Nc5ccc(CS(C)(=O)=O)cc5)n4)cc3)cc2)CC1 | binding |  |  | 1 µM | remaining binding | 78% |
| C=CC(=O)N1CCC[C@@H](n2nc(-c3ccc(Oc4ccccc4)cc3)c3c(N)ncnc32)C1 | enzyme activity | inhibitor |  | 1 µM | inhibition | 13% |
| Cc1ccc(NC(=O)c2ccnc(C(F)(F)F)c2)cc1-c1cc(OCCO)nc(N2CCOCC2)c1 | binding |  |  | 1 µM | remaining binding | 100% |
| C=CC(=O)N1CCC([C@@H]2CCNc3c(C(N)=O)c(-c4ccc(Oc5ccccc5)cc4)nn32)CC1 | enzyme activity | inhibitor |  | 1 µM | inhibition | 8% |
| CCCCC(=O)Nc1ccc(-c2ccc3ncn(CCC)c(=O)c3c2)cn1 | binding |  | competition with immobilised ligand | 0.5 µM | remaining binding | 100% |
